High-throughput results deposited in PubChem by Broad Institute.
This is a sample that favours compounds with a hit; in the whole collection about 5.9% have one here.
T cruzi growth-1: inhibitors of T. cruzi proliferation. T. cruzi beta-gal in NIH3T3, GalScreen luminescence, 90 h. inhibition, % at 8.34 µM. actives 5.9% (n = 77,000). AID 624255;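 active = mean inhibition above about 93%, with at least 55% of replicates each passing it, limit read from the data, passing the limit was not always enough; inconclusive = only one of those two conditions holds; inactive = neither condition holds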
IDH1 R132H inh: inhibitors of human IDH1 R132H; O75874; IDH1 R132H reductase, diaphorase/resazurin fluorescence, 60 min; inhibition, % at 10 µM; actives 0.18% (n = 70,000); AID 624101; in the data active = inhibition above about 34%; inconclusive = no clear call, values can overlap the other calls; inactive = below about 11%
Target sequence (O75874 whole entry R132H): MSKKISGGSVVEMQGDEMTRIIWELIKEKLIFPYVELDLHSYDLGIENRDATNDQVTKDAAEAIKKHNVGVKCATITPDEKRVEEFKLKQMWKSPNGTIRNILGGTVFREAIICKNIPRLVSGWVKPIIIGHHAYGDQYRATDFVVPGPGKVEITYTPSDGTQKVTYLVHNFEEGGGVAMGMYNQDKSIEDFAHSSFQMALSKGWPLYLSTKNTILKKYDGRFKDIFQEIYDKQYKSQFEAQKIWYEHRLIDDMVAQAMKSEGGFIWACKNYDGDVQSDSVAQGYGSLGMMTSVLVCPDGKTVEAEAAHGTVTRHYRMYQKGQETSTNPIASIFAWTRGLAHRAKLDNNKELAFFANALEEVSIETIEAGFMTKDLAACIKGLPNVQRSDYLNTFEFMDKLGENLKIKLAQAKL
GASC1 inh: blocks human GASC-1 (KDM4C) demethylase activity; GST-KDM4C 2-372, H3K9me3 peptide, LANCE TR-FRET; Q9H3R0; inhibition, % at 12.5 µM; actives 0.15% (n = 96,000);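 active = mean replicate inhibition above about 25%, with at least 55% of replicates also reaching it, limit read from the data, passing the limit was not always enough; inconclusive = only one of those two conditions met; inactive = neither condition met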
Target sequence (Q9H3R0 2-372 limits assumed): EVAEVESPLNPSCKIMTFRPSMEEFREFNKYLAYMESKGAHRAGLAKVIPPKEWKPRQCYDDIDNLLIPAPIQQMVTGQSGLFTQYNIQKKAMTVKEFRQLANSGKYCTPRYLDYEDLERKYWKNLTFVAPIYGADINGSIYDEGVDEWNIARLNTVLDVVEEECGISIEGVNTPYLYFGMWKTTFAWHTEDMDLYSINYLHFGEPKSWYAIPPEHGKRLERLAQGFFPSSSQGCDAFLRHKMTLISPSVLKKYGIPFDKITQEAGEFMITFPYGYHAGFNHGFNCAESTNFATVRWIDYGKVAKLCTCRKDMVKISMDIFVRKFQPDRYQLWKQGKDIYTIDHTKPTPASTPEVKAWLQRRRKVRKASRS
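reagent = H3K9me3 peptide substrate, Fe(II), 2-oxoglutarate | system = GST-tagged GASC-1 (JMJD2C) catalytic fragment, aa 2-372 | amount = enzyme final amount 10 nM | read-out = Fall in 671/618 emission ratio as inhibition | medium = HEPES buffer, pH 7.5, plus ascorbate | schedule = 30 min reaction, 60 min detection, RT | measured by = LANCE TR-FRET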
Pf Dd2 inh: P. falciparum Dd2 growth inhibition. SYBR Green, 72 h; stronger effect = lower value. activity change, % at 10 µM. actives 2.3% (n = 94,000). AID 1159554; in the data active = activity change below about -80%; inconclusive = no clear call, values can overlap the other calls
T cruzi growth-2: Trypanosoma cruzi proliferation inhibition; shares compounds with T cruzi growth-1; T. cruzi beta-gal in NIH3T3, GalScreen luminescence, 90 h; inhibition, % at 8.35 µM; actives 72% (n = 5,600);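 active = mean replicate inhibition above about 95% and at least 55% of replicates individually reaching it, limit read from the data; inconclusive = only one of the two criteria is met; inactive = neither criterion is met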
T cruzi growth-3: Trypanosoma cruzi proliferation inhibition | actives 21% (n = 5,600) | inhibition, % at 2.09 µM | T. cruzi beta-gal in NIH3T3, GalScreen luminescence, 90 h | shares compounds with T cruzi growth-1;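 active = mean inhibition above about 95%, with at least 55% of replicates also reaching it, limit read from the data; inconclusive = meets just one of the two conditions; inactive = meets neither condition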
3T3 cytotox: NIH/3T3 (mouse) viability loss; actives 14% (n = 5,600); cytotoxicity (signal decrease), % at 8.35 µM; shares compounds with T cruzi growth-1; AID 651742; NIH/3T3 viability, CellTiter-Glo ATP luminescence, 90 h;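 active = mean signal decrease across replicates above about 35% based on untreated-well scatter, with enough replicates individually passing, limit read from the data; inconclusive = no rule stated though some were filed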
NIH3T3 tox 2: NIH/3T3 (mouse) viability loss. shares compounds with T cruzi growth-1. NIH/3T3 viability, CellTiter-Glo ATP luminescence, 90 h. inhibition, % at 24.9 µM. actives 56% (n = 5,600). AID 651744;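 active = mean loss of cell viability signal at or above a set limit, and enough replicates individually reaching it; inconclusive = meets only the mean limit or only the replicate share; inactive = meets neither condition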
Large screens that a line does not name were inactive (follow-up assays come after a bar, where shown).

COCC(=O)N1[C@@H](C#N)[C@H](c2ccc(C#Cc3ccccc3F)cc2)[C@@H]1CO	T cruzi growth-1 101 (no result: IDH1 R132H inh) | T cruzi growth-2 103 | T cruzi growth-3 inactive | 3T3 cytotox inactive | NIH3T3 tox 2 inactive
O=C(C[C@@H]1C[C@@H]2c3cc(NC(=O)c4ccc5c(c4)OCO5)ccc3O[C@@H]2[C@@H](CO)O1)NCc1cc(F)ccc1F	T cruzi growth-1 98.7 | T cruzi growth-2 inactive | T cruzi growth-3 inactive | 3T3 cytotox inactive | NIH3T3 tox 2 inactive
CCCN(C)C[C@H]1OCCCC[C@H](C)Oc2ccc(NS(=O)(=O)c3ccccc3)cc2C(=O)N([C@@H](C)CO)C[C@H]1C	none (no result: IDH1 R132H inh)
C[C@H](CO)N1C[C@H](C)[C@H](CN(C)Cc2ccc(Oc3ccccc3)cc2)Oc2c(NC(=O)Nc3ccc(F)cc3)cccc2C1=O	none
Cc1ccc(S(=O)(=O)N(C)C[C@@H]2OCCCC[C@@H](C)Oc3ccc(NC(=O)C4CCCCC4)cc3C(=O)N([C@@H](C)CO)C[C@@H]2C)cc1	none
C[C@@H]1CN([C@@H](C)CO)C(=O)c2cc(C#Cc3ccncc3)cnc2O[C@@H]1CN(C)CC1CCOCC1	none
C/C=C/c1ccc2c(c1)O[C@@H](CN(C)Cc1ccc(C(=O)O)cc1)[C@H](C)CN([C@@H](C)CO)S2(=O)=O	none (no result: T cruzi growth-1)
C[C@H](CO)N1C[C@H](C)[C@H](CN(C)Cc2ccc(Oc3ccccc3)cc2)Oc2c(NC(=O)Nc3ccc(C(F)(F)F)cc3)cccc2C1=O	T cruzi growth-1 122.4 (no result: IDH1 R132H inh) | T cruzi growth-2 103.0 | T cruzi growth-3 108.2 | 3T3 cytotox inactive | NIH3T3 tox 2 105.6
COc1ccc(C#Cc2ccc([C@@H]3[C@@H](CO)N4CCCCN(C(=O)Nc5ccccc5)C[C@H]34)cc2)cc1	none (no result: IDH1 R132H inh)
N#C[C@@H]1[C@H](c2ccc(-c3cccnc3)cc2)[C@H](CO)N1C(=O)C1CCC1	none (no result: IDH1 R132H inh)
COCC(=O)N1[C@H](CO)[C@@H](c2ccc(C#CCC3CCCC3)cc2)[C@@H]1C#N	none (no result: IDH1 R132H inh)
C[C@@H]1CCCCO[C@H](CN(C)S(C)(=O)=O)[C@H](C)CN([C@@H](C)CO)C(=O)c2cc(N(C)C)ccc2O1	T cruzi growth-1 108 | T cruzi growth-2 inactive | T cruzi growth-3 inactive | 3T3 cytotox inactive | NIH3T3 tox 2 inactive
COc1ccc(NC(=O)N2CC[C@@H]3[C@@H](CO)N(C)c4ccc(-c5ccc(F)cc5)cc4[C@@H]32)cc1	none (no result: IDH1 R132H inh)
Cc1noc(C)c1S(=O)(=O)Nc1ccc2c(c1)C(=O)N([C@H](C)CO)C[C@H](C)[C@@H](CN(C)Cc1ccc(C(F)(F)F)cc1)OCCCC[C@H](C)O2	T cruzi growth-1 100 (no result: IDH1 R132H inh) | T cruzi growth-2 110 | T cruzi growth-3 107 | 3T3 cytotox inactive | NIH3T3 tox 2 105
COc1ccc(S(=O)(=O)Nc2ccc3c(c2)CC(=O)N([C@H](C)CO)C[C@H](C)[C@@H](CN(C)S(=O)(=O)c2ccc(OC)cc2)O3)cc1	none
O=C(c1ccccc1F)N1CC[C@@H]2[C@H](CO)Nc3ccc(C#Cc4ccc(F)cc4)cc3[C@@H]21	none (no result: IDH1 R132H inh)
CCCNC(=O)C[C@@H]1C[C@H]2c3cc(NC(=O)Nc4ccc(OC)cc4)ccc3O[C@H]2[C@@H](CO)O1	none
C[C@@H]1CN([C@@H](C)CO)C(=O)c2cc(/C=C/c3ccccc3)cnc2O[C@@H]1CN(C)C(=O)CN1CCOCC1	none (no result: T cruzi growth-1)
C[C@H](CO)N1C[C@H](C)[C@@H](CN(C)S(C)(=O)=O)Oc2cc(-c3ccccc3)ccc2S1(=O)=O	none
CN1C(=O)c2cc(NS(=O)(=O)c3ccc(F)cc3)ccc2OC[C@H]2O[C@H](CC(=O)O)CC[C@H]21	T cruzi growth-1 97 (no result: IDH1 R132H inh) | T cruzi growth-2 inconclusive | T cruzi growth-3 inactive | 3T3 cytotox inactive | NIH3T3 tox 2 inactive
Cc1ccc(S(=O)(=O)Nc2ccc3c(c2)C(=O)N([C@@H](C)CO)C[C@@H](C)[C@H](CN(C)Cc2ccc4c(c2)OCO4)OCCCC[C@H](C)O3)cc1	none (no result: IDH1 R132H inh)
C[C@@H]1CN([C@@H](C)CO)C(=O)c2cccc(NC(=O)CCCCCC(=O)Nc3ccccc3N)c2O[C@H]1CN(C)S(=O)(=O)c1ccc(Cl)cc1	T cruzi growth-1 95 (no result: IDH1 R132H inh) | T cruzi growth-2 inactive | T cruzi growth-3 inactive | 3T3 cytotox inactive | NIH3T3 tox 2 inactive
O=C(C[C@H]1C=C[C@H](NC(=O)c2ccncc2)[C@H](CO)O1)Nc1ccccc1	none (no result: T cruzi growth-1, IDH1 R132H inh)
COc1ccccc1C#Cc1ccc2c(c1)[C@H]1[C@H](CCN1C(=O)c1cccc(F)c1)[C@H](CO)N2	T cruzi growth-1 inconclusive (no result: IDH1 R132H inh) | T cruzi growth-2 101 | T cruzi growth-3 inactive | 3T3 cytotox inactive | NIH3T3 tox 2 104
COCC#Cc1ccc2c(c1)O[C@@H](CN(C)Cc1ccccc1)[C@H](C)CN([C@@H](C)CO)S2(=O)=O	T cruzi growth-1 101.0 | T cruzi growth-2 inactive | T cruzi growth-3 inactive | 3T3 cytotox 51.6 | NIH3T3 tox 2 99.4
CCCNC(=O)[C@@H]1[C@@H](CO)[C@@H]2Cn3c(ccc(C4=CCCC4)c3=O)[C@H]1N2	T cruzi growth-1 100 (no result: IDH1 R132H inh) | T cruzi growth-2 inactive | T cruzi growth-3 inactive | 3T3 cytotox inactive | NIH3T3 tox 2 inactive
COc1cccc(S(=O)(=O)Nc2ccc3c(c2)[C@H]2C[C@H](CC(=O)NC4CCCCC4)O[C@H](CO)[C@H]2O3)c1	T cruzi growth-1 124 | T cruzi growth-2 inconclusive | T cruzi growth-3 inactive | 3T3 cytotox inactive | NIH3T3 tox 2 inactive
C[C@H](CO)N1C[C@H](C)[C@@H](CN(C)Cc2ccccc2)OCCCC[C@H](C)Oc2ccc(NC(=O)Nc3cccc4ccccc34)cc2C1=O	none (no result: T cruzi growth-1, IDH1 R132H inh)
Cc1ccc(S(=O)(=O)Nc2ccc3c(c2)C(=O)N([C@@H](C)CO)C[C@H](C)[C@@H](CN(C)Cc2ccc4c(c2)OCO4)OCCCC[C@@H](C)O3)cc1	T cruzi growth-1 97.7, Pf Dd2 inh -80.8 (no result: IDH1 R132H inh) | T cruzi growth-2 102.4 | T cruzi growth-3 inactive | 3T3 cytotox inactive | NIH3T3 tox 2 105.2
C[C@H](CO)N1C[C@H](C)[C@@H](CN(C)Cc2ccc(Oc3ccccc3)cc2)Oc2ccc(NC(=O)c3ccncc3)cc2CC1=O	T cruzi growth-1 97.0 | T cruzi growth-2 111.3 | T cruzi growth-3 inactive | 3T3 cytotox inactive | NIH3T3 tox 2 105.5
Cc1ccc(-c2ccc([C@H]3[C@@H](CO)N4CCCCN(C(=O)c5ccc(F)cc5)C[C@H]34)cc2)cc1	T cruzi growth-1 103.3 (no result: IDH1 R132H inh) | T cruzi growth-2 105.8 | T cruzi growth-3 100.9 | 3T3 cytotox 46.0 | NIH3T3 tox 2 103.5
